Test results reported in ChEMBL document CHEMBL1177748, “Homo- and heptanor-sterols and tremulane sesquiterpenes from cultures of Phellinus igniarius” (2010).
Active and inactive are the calls of the source. No cut-off for these calls is given here.

Columns and labels:
Thoracic aorta = test: Vasodilating activity in Langendorff-perfused Sprague-Dawley rat thoracic aorta assessed as relaxation of phenylephrine-induced vasoconstriction at 10 uM relative to untreated control; assay type: functional; design: scale not given: the % may be the effect or the level left
How it was run: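 Thoracic aortic rings were taken from Langendorff-perfused Sprague-Dawley rats weighing 200 ± 20 g. Rings were precontracted with phenylephrine, and isotonic tension was recorded. Compounds were tested at 10^-5 M. The relaxing rate was expressed as a percentage relative to the blank control.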

Rattus norvegicus = species: Rattus norvegicus; test: Inhibition of platelet-activating factor-induced beta-glucuronidase release in rat PMNC at 10 uM; assay type: functional
[1] = test system: Human immunodeficiency virus 1; test: Antiviral activity against HIV1 assessed as inhibition of viral replication at 10 uM; assay type: functional, organism-based
Liver microsomes = test: Antioxidant activity against Fe2+-cystine induced lipid peroxidation in rat liver microsomes at 10 uM; assay type: functional; settings: Microsome
PC-12 = test: Neuroprotective activity against glutamate-induced neurotoxicity in rat PC12 cells at 10 uM; assay type: functional, cell-based
[2] = molecular target: T1, Tyrosine-protein phosphatase non-receptor type 1 (Homo sapiens) (UniProt P18031); test: Inhibition of PTB1B at 10 uM
T1 sequence (whole entry): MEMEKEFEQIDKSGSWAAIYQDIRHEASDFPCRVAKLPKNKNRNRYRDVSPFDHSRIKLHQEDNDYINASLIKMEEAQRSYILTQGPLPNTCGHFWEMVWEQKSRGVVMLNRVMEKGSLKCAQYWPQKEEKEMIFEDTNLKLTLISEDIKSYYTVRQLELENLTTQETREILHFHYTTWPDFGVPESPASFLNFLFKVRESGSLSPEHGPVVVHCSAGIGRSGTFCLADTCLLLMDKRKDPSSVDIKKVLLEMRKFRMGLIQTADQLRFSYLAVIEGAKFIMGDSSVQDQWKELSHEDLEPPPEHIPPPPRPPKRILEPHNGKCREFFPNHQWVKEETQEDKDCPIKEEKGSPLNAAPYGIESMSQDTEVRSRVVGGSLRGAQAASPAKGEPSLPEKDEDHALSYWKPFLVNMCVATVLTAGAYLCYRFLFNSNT

Row | SMILES | Activity (Thoracic aorta) [%] | inhibition (Rattus norvegicus) | inhibition [1] | inhibition (Liver microsomes) | inhibition (PC-12) | inhibition [2]
1 | C[C@H]1CCC2=C(COC2=O)[C@@]2(O)CC(C)(C)C[C@@H]12 | 46.6 | inactive | inactive | inactive | inactive | inactive
2 | C[C@H]1CC[C@H](CO)[C@H](CO)C2=C[C@](C)(CO)C[C@H]21 | 35.7 | inactive | inactive | inactive | inactive | inactive
3 | COc1ccc(CCN(C)CCCC(C#N)(c2ccc(OC)c(OC)c2)C(C)C)cc1OC (stereo not given) [VERAPAMIL] | 83.3 |  |  |  |  | 
4 | C[C@H]1CC[C@H](CO)[C@H](CO)C2=C[C@@](C)(CO)C[C@H]21 | 45.4 | inactive | inactive | inactive | inactive | inactive
5 | CC1(C)OCC2=CC[C@H]3C(C)(C)[C@@H](O)CC[C@]3(C)[C@H]2CO1 | 32.1 | inactive | inactive | inactive | inactive | inactive
